Sampled rows, rich in hits. Any-hit rate of the full collection: about 2.1%.
LMPTP block: LMPTP (human) inhibition; P24666; recombinant LMPTP-A, OMFP fluorogenic substrate, fluorescence intensity; inhibition, % at 20 µM; 360,000 tested, 0.22% active; AID 651560;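 active = compounds that cut the enzyme signal by at least half of the control window in the single-dose screen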;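 note: plate controls were DMSO wells with enzyme plus substrate for no effect and substrate without enzyme for full effect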
Target sequence (P24666 whole entry, looked up): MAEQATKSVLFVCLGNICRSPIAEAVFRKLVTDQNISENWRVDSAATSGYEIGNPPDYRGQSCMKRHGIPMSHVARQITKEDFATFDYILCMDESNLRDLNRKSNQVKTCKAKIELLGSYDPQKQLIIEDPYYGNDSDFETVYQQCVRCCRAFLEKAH
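Assay system: LMPTP-A, protein tyrosine phosphatase of low molecular weight / Medium: pH 6.0 Bis-Tris buffer with DTT and Triton X-100 / Schedule: 50 min enzyme reaction at room temperature, protected from light / Measured by: endpoint fluorescence intensity from OMFP dephosphorylation / Read-out basis: % inhibition relative to no-enzyme and uninhibited control wells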
SUMO1 PPI mod: SUMO1-SIM interaction modulation | P63165 | SUMO1 binding to a labelled peptide, TR-FRET, 1 h | inhibition, % at 20 µM | 360,000 tested, 0.33% active; in the data active = inhibition above about 37%
Target sequence (P63165 whole entry, looked up): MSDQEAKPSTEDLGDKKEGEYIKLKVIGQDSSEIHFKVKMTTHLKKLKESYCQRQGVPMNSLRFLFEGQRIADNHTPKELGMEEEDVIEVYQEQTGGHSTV
GRK2 inh: inhibitors of human GRK2 displacing RNA aptamer | bead flow cytometry, FAM-aptamer displacement from GRK2 | inhibition of aptamer binding, % at 10 µM | 330,000 tested, 0.59% active | AID 488847;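 active = inhibition of aptamer binding above 40%, roughly 3 SD of noise, on plates passing a quality check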;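 note: median bead fluorescence of bound FAM aptamer so fluorescent compounds give negative values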
Scp-1 inhibitor: Scp-1 (human) phosphatase inhibition; Recombinant Scp1, phosphopeptide, malachite green phosphate absorbance; inhibition, % at 20 µM; 340,000 tested, 0.88% active; AID 493091;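 active = inhibition above about 50% at 20 µM, limit read from the data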;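 note: plate controls were DMSO wells with enzyme for no effect and wells lacking enzyme for full effect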
Target sequence (Q9GZU7 76-261 limits assumed): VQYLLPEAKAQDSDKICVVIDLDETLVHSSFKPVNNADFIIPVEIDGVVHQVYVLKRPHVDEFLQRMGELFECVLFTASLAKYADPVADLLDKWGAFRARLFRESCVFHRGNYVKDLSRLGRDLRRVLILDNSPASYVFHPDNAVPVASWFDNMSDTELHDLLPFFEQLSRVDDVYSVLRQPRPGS
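Test system – truncated SCP-1 phosphatase (76-261aa) · Reagent – Phosphorylated 17-residue peptide substrate · Incubation – 45 min room-temperature reaction, 5 min colour, 30 min stabiliser · Detection – colorimetric phosphate reagent with accelerator and stabiliser, absorbance at 630 nm · Measure – % inhibition at 20 µM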
STEP inh: STEP (human) phosphatase inhibition; P54829; recombinant STEP, OMFP fluorogenic substrate, fluorescence; inhibition, % at 20 µM; 360,000 tested, 0.25% active;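 active = inhibition at 20 µM, scaled per plate between control wells, above about 37%, limit read from the data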;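 note: 0% = DMSO with enzyme and substrate and 100% = substrate only without enzyme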
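System: STEP phosphatase, cell-free reaction; Buffer or medium: Bis-Tris pH 6.0 buffer with DTT, detergent; Incubation: 20 min at room temperature, dark; Measured by: fluorescence, 480/540 nm.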
DNMT1 inh: DNMT1 (human) enzyme inhibition. inhibition (reported as % activation of signal), % at 10 µM. AID 588458. P26358. 360,000 tested, 0.83% active. DNMT1 molecular beacon, Hinp1I cleavage, fluorescence; in the data active = inhibition above about 50%
GRK2 CP1: confirmation of human GRK2 inhibitors displacing RNA aptamer | shares compounds with GRK2 inh | bead-bound GRK2, FAM-aptamer displacement, flow cytometry | aptamer displacement, % at 10 µM | 2,000 tested, 4% active;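 active = aptamer displacement above 40%, near three times the noise of non-fluorescent compounds, on plates passing quality checks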;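 note: negative values mostly reflect intrinsic compound fluorescence rather than true enhancement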
FAM quench CP1: aptamer fluorescence quenching in GRK2 counter-screen | Carboxyfluorescein RNA aptamer on beads, flow cytometry quenching; hits give low values | shares compounds with GRK2 inh | AID 504580 | fluorescence response (% of DMSO), % at 10 µM | 2,000 tested, under 10 active;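 active = compounds that quench the bead-bound fluorescent RNA probe, cutting fluorescence to under half of the solvent control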;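 note: counterscreen run without GRK2 so only probe quenching by compound is measured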
The depositor's hits bear a star; . = no result given.

SMILES | LMPTP block | SUMO1 PPI mod | GRK2 inh | Scp-1 inhibitor | STEP inh | DNMT1 inh | GRK2 CP1 | FAM quench CP1
CCOC(=O)[C@]12CCCC=C1N(CCC1=CCCCC1)C(=O)[C@H](CC(=O)N1CCC(c3ccccc3)CC1)C2 | 11 | -1 | . | . | . | . | . | .
O=Cc1cccc(OC(=O)/C=C/c2ccco2)c1 | 33 | 12 | 62* | 69* | 48* | 92* | 5 | 97
Cc1cc(N2CCN(C)CC2)nc2ccc(NC(=O)CCC(=O)NCCCOC(C)C)cc12 | -3 | 1 | 93* | 0 | -1 | 2 | 0 | 100
CN1CCN(C(=O)c2ccc(S(=O)(=O)N(C)c3ccccc3)cc2)CC1 | 0 | -2 | . | . | 1 | 2 | . | .
COc1cccc(S(=O)(=O)N(C)C[C@@H]2OCc3cnnn3CCCC(=O)N([C@@H](C)CO)C[C@H]2C)c1 | -4 | 2 | . | . | -3 | 6 | . | .
O=C(CCN1C(=O)c2ccccc2C1=O)Nn1cnnc1 | 0 | -6 | 52* | 1 | -2 | 0 | 2 | 94
CCCn1c(N)c(N(CCOC)C(=O)CSc2cc(C)c3ccccc3n2)c(=O)[nH]c1=O | -1 | -1 | . | -3 | -1 | 1 | . | .
COc1ccc(F)cc1C1=CC(=O)C[C@H](c2ccc3c(c2)OCO3)C1 | 1 | 0 | 41* | 0 | -1 | -2 | 19 | 98
COc1cccc(C=NN(C)c2c([N+](=O)[O-])cc(C(F)(F)F)cc2[N+](=O)[O-])c1O | 3 | -25 | . | . | 2 | -9 | . | .
CC1([N+](=O)[O-])COC(c2cccc3ccccc23)OC1 (centres undefined) | -1 | 0 | . | 0 | 1 | -2 | . | .
O=C(O)c1cc(Cl)ccc1NC(=O)C1CCCO1 (centres undefined) | 0 | -1 | 1 | -2 | 0 | 0 | . | .
COC1OCC(O)C(NC(=O)N(C)N=O)C1O (centres undefined) | -1 | -3 | . | . | 6 | -3 | . | .
Cc1cc(CNC(=O)CC2C(=O)NCCN2Cc2ccc(-c3ccccc3)cc2)nn1C (centres undefined) | 2 | 3 | 3 | 2 | 0 | 17 | -15 | 96
Cc1nn(C)c(C)c1S(=O)(=O)N1CCCC(C(=O)N2CCN(c3ccccc3)CC2)C1 (centres undefined) | -1 | 3 | 82* | -1 | 3 | 0 | -1 | 99
CCCn1cnc2c(=O)oc3ccccc3c21 | -1 | -1 | 5 | -5 | -3 | -2 | . | .
CCC1NC(=O)c2cc3ccccc3cc2-n2c1nc1ccc(F)cc1c2=O (centres undefined) | -1 | -31 | . | . | 0 | -1 | . | .
CC1=CC(C)[C@@H]2COC(c3ccc(O)cc3)[C@H]1C2C (some centres undefined) | 1 | 0 | 2 | -7 | 1 | -16 | . | .
C=CCOc1ccc2ccccc2c1CNn1c(C)n[nH]c1=S | -1 | -10 | 78* | -2 | 0 | -2 | -15 | 99
O=C(C1CCCN(S(=O)(=O)c2cccc3nsnc23)C1)N1CC=C(c2ccccc2)CC1 (centres undefined) | 4 | -21 | 1 | -6 | 3 | -8 | -7 | 102
CC(C)c1ccc(N(C)C(=O)Cc2c(C(=O)O)n(C)c3ccccc23)cc1 | 0 | 8 | 0 | -26 | 2 | -2 | . | .
Cc1ccc2cc(CCNC(=O)C(=O)c3c[nH]c4ccccc34)c(=O)[nH]c2c1 | 0 | 14 | 71* | -8 | -2 | -5 | 17 | 98
N#Cc1cccc(NC(=O)CNc2cccc(S(=O)(=O)N3CCCCC3)c2)c1 | 0 | -1 | 0 | -7 | -3 | 1 | 1 | 102
COc1ccc(-n2c(SC)nc(O)c(Cc3ccccc3)c2=O)cc1 | -1 | -1 | 0 | -4 | 2 | -3 | . | .
Cc1ccc(C2C(C#N)=C(N)OC3=C2C(=O)CCC3)s1 (centres undefined) | 2 | 1 | 2 | -6 | 1 | 1 | . | .
CC(C)(C)c1ccc(C(=O)N2CCNC(=O)C2CC(=O)Nc2ccc(F)cc2)cc1 (centres undefined) | -1 | -2 | 0 | 2 | -1 | 1 | . | .

High-throughput results: PubChem BioAssay, several laboratories
